Activity calls are given as the source filed them. The rule behind the calls is not given here.
How the values were obtained:
Androgen receptor [1] = molecular target: T1, Androgen receptor (Homo sapiens, UniProt P10275); type: cell-based, LNCaP
T1 sequence (P10275 whole entry): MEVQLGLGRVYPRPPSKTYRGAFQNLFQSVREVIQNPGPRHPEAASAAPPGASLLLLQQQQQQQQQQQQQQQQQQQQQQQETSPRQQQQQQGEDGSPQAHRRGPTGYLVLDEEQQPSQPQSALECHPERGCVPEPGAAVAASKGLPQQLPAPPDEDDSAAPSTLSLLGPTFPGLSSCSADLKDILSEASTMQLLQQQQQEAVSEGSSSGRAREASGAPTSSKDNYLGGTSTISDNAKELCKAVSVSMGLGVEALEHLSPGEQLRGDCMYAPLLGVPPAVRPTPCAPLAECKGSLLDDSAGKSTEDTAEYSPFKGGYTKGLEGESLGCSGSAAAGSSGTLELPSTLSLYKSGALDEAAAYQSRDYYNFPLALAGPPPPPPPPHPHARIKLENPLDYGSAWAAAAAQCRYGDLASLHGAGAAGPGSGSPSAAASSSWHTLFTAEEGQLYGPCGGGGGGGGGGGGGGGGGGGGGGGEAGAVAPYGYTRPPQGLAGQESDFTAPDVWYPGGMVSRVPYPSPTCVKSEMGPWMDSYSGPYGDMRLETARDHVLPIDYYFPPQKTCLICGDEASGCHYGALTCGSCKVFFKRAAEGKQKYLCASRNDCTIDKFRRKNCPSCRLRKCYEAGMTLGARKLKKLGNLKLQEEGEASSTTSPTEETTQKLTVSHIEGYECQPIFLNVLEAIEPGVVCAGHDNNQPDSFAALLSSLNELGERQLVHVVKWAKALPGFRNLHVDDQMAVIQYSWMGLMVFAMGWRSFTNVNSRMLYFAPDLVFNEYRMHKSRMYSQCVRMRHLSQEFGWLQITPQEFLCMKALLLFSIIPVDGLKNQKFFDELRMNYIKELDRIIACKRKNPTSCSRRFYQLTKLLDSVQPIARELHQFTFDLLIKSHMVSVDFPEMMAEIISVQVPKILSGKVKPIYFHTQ

NIH3T3 = assay: Cytotoxicity against mouse NIH/3T3 cells assessed as reduction in cell viability at 50 uM after 24 hrs by MTT assay; type: cell-based; conditions: nih3t3, 24 h
[2] = molecular target: T2, Androgen receptor (Homo sapiens) (UniProt P10275); assay: Displacement of fluormone-AL green from GST-tagged androgen receptor LBD (unknown origin) at 10 uM measured after 4 hrs by fluorescence polarization assay; conditions: filed as antagonist
T2 sequence (whole entry): T1 sequence (P10275 whole entry)
Method in brief: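 PolarScreen AR competitor assay. Compound mixed with GST-tagged AR-LBD and Fluormone AL Green in AR Green assay buffer, incubated 4 h at room temperature protected from light. Fluorescence polarization (mP) measured.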

PC-3 = assay: Antiproliferative activity against human PC-3 cells assessed as reduction in cell proliferation measured after 72 hrs by MTT assay; type: functional, cell-based
Method in brief: (§1)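 LNCaP, C4-2, PC3 and DU145 seeded in RPMI-1640 with 5% charcoal-stripped serum (LNCaP 3×10^3, the others 1.5×10^3 cells/well). After 24 h at 37 °C, treated with 5 nM DHT and serial compound dilutions for 72 h. MTT 4 h, formazan dissolved overnight in 10% SDS-0.1% HCl-PBS. A570 read with 650 nm reference.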

LNCaP [3] = assay: Effect on prostate specific antigen mRNA expression in human LNCaP cells at 0.1 to 10 uM measured after 48 hrs by SYBR green dye based qPCR analysis; type: functional, cell-based; conditions: dose 0.1-10 µM
Method in brief: (§2)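 LNCaP cells kept in medium with 5% charcoal-stripped serum in six-well plates. Treated with DHT 5 nM plus compound at 0.1, 1 or 10 μM, or DMSO. mRNA extracted 48 h after treatment, reverse transcribed and quantified by qPCR.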

[4] = molecular target: T2, Androgen receptor (Homo sapiens); assay: Antagonist activity at androgen receptor in human LNCaP cells assessed as reduction in DHT-induced TMPRSS2 mRNA expression after 48 hrs by SYBR green dye based qPCR analysis; type: cell-based; conditions: filed as antagonist
Method in brief: as §2

LNCaP [5] = assay: Antiproliferative activity against human LNCaP cells assessed as reduction in cell proliferation measured after 72 hrs by MTT assay; type: functional, cell-based
Method in brief: as §1

LNCaP C4-2 = assay: Antiproliferative activity against human LNCaP C4-2 cells assessed as reduction in cell proliferation measured after 72 hrs by MTT assay; type: functional, cell-based
Method in brief: as §1

DU-145 = assay: Antiproliferative activity against human DU-145 cells assessed as reduction in cell proliferation measured after 72 hrs by MTT assay; type: functional, cell-based
Method in brief: as §1

[6] = molecular target: T3, Prostate-specific antigen (Homo sapiens, UniProt P07288); assay: Inhibition of prostate specific antigen in human LNCaP cells; type: cell-based
T3 sequence (P07288 whole entry): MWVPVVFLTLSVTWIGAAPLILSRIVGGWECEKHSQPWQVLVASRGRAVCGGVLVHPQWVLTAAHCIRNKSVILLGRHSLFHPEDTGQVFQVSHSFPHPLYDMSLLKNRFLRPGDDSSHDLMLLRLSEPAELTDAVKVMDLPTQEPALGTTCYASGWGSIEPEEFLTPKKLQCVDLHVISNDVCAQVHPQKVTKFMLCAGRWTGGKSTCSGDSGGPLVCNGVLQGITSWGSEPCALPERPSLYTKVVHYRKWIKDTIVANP

[7] = molecular target: T2, Androgen receptor (Homo sapiens); assay: Antagonist activity at androgen receptor in human LNCaP cells transfected with ARR2 PB-eGFP assessed as inhibition of DHT-induced transcriptional activity at 10 uM measured after 3 days by fluorescence assay relative to control; type: cell-based; conditions: filed as antagonist, time 3.0 day
Method in brief: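 LNCaP-ARR2PB-eGFP reporter cells in RPMI-1640 starved 5 days in 5% charcoal-stripped serum. Seeded at 3.5×10^4 cells/well, 24 h at 37 °C, 5% CO2. Co-treated with 5 nM DHT and compound at 10 µM (screen) or 0–50 µM. Fluorescence read after 3 days (ex 485, em 535 nm).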

Androgen receptor [8] = molecular target: T1, Androgen receptor; assay: Displacement of fluormone-AL green from GST-tagged androgen receptor LBD (unknown origin) measured after 4 hrs by fluorescence polarization assay

Row | IC50 (Androgen receptor [1]) [nM] | inhibition [2] | Structure (SMILES) | Activity (PC-3) | Activity (LNCaP C4-2) | Activity (DU-145) | further results
1 | 5600 |  | c1ccc(C2Nc3ccc4ccccc4c3C3C4CCC(C4)C23)cc1 (stereo unspecified) |  |  |  | 
2 | 150 | Active | Brc1ccc(C2Nc3ccc4ccccc4c3C3C=CCC32)cc1 (stereo unspecified) | Active | Active | Active | Activity (NIH3T3): Non-Toxic; Activity (LNCaP [3]): Active; Activity [4]: Dose-dependent effect; Activity (LNCaP [5]): Active
3 | 7450 |  | Clc1ccc(C2Nc3ccc4ccccc4c3C3C4CCC(C4)C23)cc1 (stereo unspecified) |  |  |  | 
4 | 820 | Active | CCOC(=O)C1Nc2ccc3ccccc3c2C2C=CCC12 (stereo unspecified) |  |  |  | 
5 | 20400 |  | Clc1ccc(C2Nc3ccc4ccccc4c3C3OCCCC23)c(Cl)c1 (stereo unspecified) |  |  |  | 
6 | 1920 | Active | Clc1ccc(C2Nc3ccc4ccccc4c3C3C=CCC32)cc1 (stereo unspecified) |  |  |  | 
7 |  |  | CNC(=O)c1ccc(N2C(=S)N(c3ccc(C#N)c(C(F)(F)F)c3)C(=O)C2(C)C)cc1F [ENZALUTAMIDE] | Active | Active | Active | IC50 [6]: 130 nM; Activity (LNCaP [5]): Active
8 | 2400 | Active | Clc1ccccc1C1Nc2ccc3ccccc3c2C2C=CCC21 (stereo unspecified) | Active | Active | Active | Activity (NIH3T3): Non-Toxic; inhibition [7]: > 50%; IC50 (Androgen receptor [8]): 4020 nM
9 | 220 | Active | Fc1ccccc1C1Nc2ccc3ccccc3c2C2C=CCC21 (stereo unspecified) |  |  |  | 

— ChEMBL document CHEMBL4680213, “Novel androgen receptor antagonist identified by structure-based virtual screening, structural optimization, and biological evaluation” (Eur J Med Chem, 2020)
